# How the values were obtained:
# GLUT1 = target: T1, GLUT1 (Homo sapiens, UniProt P11166); assay type: cell-based
# T1 sequence (P11166 1-492): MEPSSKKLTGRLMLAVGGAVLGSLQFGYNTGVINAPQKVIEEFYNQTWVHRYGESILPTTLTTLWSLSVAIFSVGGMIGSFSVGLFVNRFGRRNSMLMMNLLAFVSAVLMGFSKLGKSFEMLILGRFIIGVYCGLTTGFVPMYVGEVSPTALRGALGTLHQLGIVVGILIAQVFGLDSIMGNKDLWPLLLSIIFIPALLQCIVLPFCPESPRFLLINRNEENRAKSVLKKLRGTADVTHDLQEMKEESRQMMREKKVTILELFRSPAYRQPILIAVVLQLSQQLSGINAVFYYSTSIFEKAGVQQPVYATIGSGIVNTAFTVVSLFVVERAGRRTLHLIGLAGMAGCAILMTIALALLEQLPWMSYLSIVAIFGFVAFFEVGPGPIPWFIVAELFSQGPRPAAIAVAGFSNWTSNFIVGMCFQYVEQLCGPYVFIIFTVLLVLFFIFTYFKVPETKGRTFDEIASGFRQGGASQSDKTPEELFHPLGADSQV
# Method in brief: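 VW4000fgy1 hxt0 yeast carrying human GLUT1 were grown at 30 °C: first in SC-uracil/2% maltose for 2–3 days, then 1–2 days in SC-uracil/2% glucose from OD600 ~0.5. Cells were resuspended in PBS pH 7.4 at OD600 ~10 and given 5 mM C14-glucose for 10 min. Uptake was quenched with ice-cold buffer pH 5.5, filtered, and counted. Controls: 1% DMSO and 200 μM phloretin.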
# GLUT4 = target: T2, GLUT4 (Homo sapiens, UniProt P14672); assay type: cell-based
# T2 sequence (P14672 1-509): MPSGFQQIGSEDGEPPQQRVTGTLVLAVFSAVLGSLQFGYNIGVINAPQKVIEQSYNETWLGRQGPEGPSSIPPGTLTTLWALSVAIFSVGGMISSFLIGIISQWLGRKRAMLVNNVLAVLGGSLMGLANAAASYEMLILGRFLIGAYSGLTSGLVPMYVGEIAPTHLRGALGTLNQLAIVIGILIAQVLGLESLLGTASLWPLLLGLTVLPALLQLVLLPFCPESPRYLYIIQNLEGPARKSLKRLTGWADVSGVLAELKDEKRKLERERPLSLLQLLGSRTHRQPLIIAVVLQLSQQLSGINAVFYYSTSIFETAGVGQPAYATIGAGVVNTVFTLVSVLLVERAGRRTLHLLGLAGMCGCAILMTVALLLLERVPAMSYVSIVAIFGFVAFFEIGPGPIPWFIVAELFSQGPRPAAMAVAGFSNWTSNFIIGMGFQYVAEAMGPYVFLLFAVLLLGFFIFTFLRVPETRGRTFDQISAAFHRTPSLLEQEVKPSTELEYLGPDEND
# Method in brief: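 VW4000fgy1erg4 hxt0 yeast expressing human GLUT4 were cultured at 30 °C, first in SC-uracil/1% maltose and then in SC-uracil/0.2% glucose from OD600 ~0.5. Cells in PBS pH 7.4 (OD600 ~10) were fed 5 mM C14-glucose for 10 min. The reaction was quenched in ice-cold buffer pH 5.5, then filtered and scintillation-counted. Vehicle control was 1% DMSO; 200 μM phloretin served as positive control.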
# GLUT5 = assay type: cell-based, human
# Method in brief: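 Uses hexose-transporter-null VW4000 yeast expressing human GLUT5, cultured at 30 °C and 180 rpm. Cells were grown one day in YEP/2% maltose with G418, then 1–2 days in YEP/2% fructose starting from OD600 ~0.5. Washed cells in PBS pH 7.4 (OD600 ~10) took up 10 mM C14-fructose for 10 min. Uptake was stopped with ice-cold KPi/LiCl quench buffer pH 5.5, then filtered and scintillation-counted. Controls were 1% DMSO and 100 μM MSNBA. Screening was at 100 μM; three independent measurements.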
# K562 cells = test: MTT cytotoxicity assay in K562 cells; assay type: cell-based; conditions: read-out: K562- IC50; MTT, 48 h, Mean±SD, n=3
# Method in brief: (§1)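 Cells were grown in suspension in RPMI 1640 with 10% FBS and penicillin/streptomycin/amphotericin B at 37 °C under 5% CO2. They were seeded at ~5×10^3 cells/well, kept overnight, then exposed to test compounds diluted in DMSO for 48 h. Cells were pelleted (300 g, 4 °C, 5 min) and washed twice in phosphate buffer. MTT (5 mg/ml stock) was added for 4 h at 37 °C, formazan dissolved in DMSO, and A570 read. Triplicate; IC50 given as mean±SD.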
# CEM cells [1] = test: MTT cytotoxicity assay in CEM cells; assay type: cell-based; conditions: read-out: CEM- IC50, 48 h, Mean±SD, n=3
# Method in brief: as §1
# white blood cells (WBCs) = test: MTT assay on non-transformed white blood cells; assay type: cell-based, human; conditions: 48 h treatment with 100 μM
# Method in brief: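 WBCs from a healthy adult volunteer were isolated by HiSep centrifugation at 400 xg for 30 min, followed by repeated RBC lysis and PBS washes. Cells were held at 37 °C under 5% CO2 overnight in 96-well plates. Test compound was applied at 2.5–100 μM for 48 h. After two PBS washes, MTT was added for 4 h at 37 °C; formazan was dissolved in DMSO and absorbance read at 570 nm.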
# CEM cells [2] = test: Apoptosis induction by flow cytometry; assay type: cell-based; conditions: IC50 concentration, 24 h
# Method in brief: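 CEM cells seeded in 24-well plates and held overnight at 37 °C under CO2. Medium was then replaced, and cells were exposed to the test compound for 24 h; untreated cells served as the negative control. Cells were washed in PBS, pelleted at 500 xg and 4 °C, resuspended in ice-cold binding buffer, and stained with annexin V-FITC plus PI for 15 min on ice in the dark. Analysed by flow cytometry, in triplicate.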
# CEM cells [3] = test: Cell cycle analysis by flow cytometry; assay type: cell-based; conditions: IC50 concentration, 24 h
# Method in brief: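 Cells were seeded in 24-well plates overnight, then given fresh medium and exposed to the test compound for 24 h beside an untreated control. After a PBS wash, cells were fixed in ice-cold 70% ethanol on ice for 2 h, then washed again. They were stained with PI for 15 min at 37 °C and analysed by flow cytometry within 30 min, in triplicate.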
# [4] = primary screen, 100 μM compound
compound,measurement,setting,value
"O=C(CN1C(=O)SC(=Cc2ccc(Cl)cc2)C1=O)Nc1ccc(Cl)cc1C(F)(F)F [Compound G5, 2-[5-(4-Chlorobenzylidene)-2,4-dioxothiazolidin-3-yl]-N-(4-chloro-2-trifluromethylphenyl) acetamide]",decrease of relative transport activity of GLUT1,GLUT1; [4],> 50%
same,IC50,"GLUT1; read-out: GLUT1 IC50, hxt0 yeast cells expressing GLUT1, 5 mM C14-glucose, 10 minutes",5.4 ± 1.3 µM
same,decrease of relative transport activity of GLUT4,GLUT4; [4],> 50%
same,IC50,"GLUT4; read-out: GLUT4 IC50, hxt0 yeast cells expressing GLUT4, 5 mM C14-glucose, 10 minutes",9.5 ± 2.8 µM
same,decrease of relative transport activity of GLUT5,GLUT5; [4],> 50%
same,IC50,"GLUT5; read-out: GLUT5 IC50, hxt0 yeast cells expressing GLUT5, 10 mM C14-fructose, 10 minutes",34.5 ± 2.4 µM
same,IC50,K562 cells,34.9 ± 1.07 µM
same,IC50,CEM cells [1],13.5 ± 3.88 µM
same,viable WBC cells,white blood cells (WBCs),More than 66%
same,percentage of cells in early apoptotic phase,CEM cells [2],1.30%
same,percentage of cells in late apoptotic phase,CEM cells [2],59.22%
same,percentage of live cells,CEM cells [2],25.58%
same,percentage of necrotic cell population,CEM cells [2],13.90%
same,percentage of cells arrested in G0-G1 phase,CEM cells [3],52.0%
same,percentage of cells arrested in the G2-M phase,CEM cells [3],22.1%

# Reference: publication PMC9398548 (European journal of pharmaceutical sciences : official …, 2020)
